mABHD4 FP: inhibits mouse alpha/beta hydrolase domain 4; Q8VD66; purified mABHD4, FP-Rh probe fluorescence polarization; inhibition, % at 8.92 µM; 370,000 tested, 0.54% active;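 active = inhibition exceeding the mean over every tested compound plus 3 SD, cut at about 30% in these data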
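Test system: mouse ABHD4 enzyme, wild type. Reagent: FP-Rh fluorescent activity-based probe, added after compound pre-incubation. Timing: pre-incubation 45 min, probe exposure 60 min, at 25 °C. Technique: FP readout, ex 525 nm / em 598 nm. Benchmarks: high control S159A mutant with DMSO, low control median of compound wells.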
HTRA1 inh: inhibitors of human serine peptidase HTRA1; Q92743; recombinant HTRA1, FP-rhodamine activity-based probe, fluorescence polarization; inhibition, % at 5.96 µM; 340,000 tested, 0.5% active; in the data active = inhibition above about 36%
Target sequence (Q92743 whole entry, looked up): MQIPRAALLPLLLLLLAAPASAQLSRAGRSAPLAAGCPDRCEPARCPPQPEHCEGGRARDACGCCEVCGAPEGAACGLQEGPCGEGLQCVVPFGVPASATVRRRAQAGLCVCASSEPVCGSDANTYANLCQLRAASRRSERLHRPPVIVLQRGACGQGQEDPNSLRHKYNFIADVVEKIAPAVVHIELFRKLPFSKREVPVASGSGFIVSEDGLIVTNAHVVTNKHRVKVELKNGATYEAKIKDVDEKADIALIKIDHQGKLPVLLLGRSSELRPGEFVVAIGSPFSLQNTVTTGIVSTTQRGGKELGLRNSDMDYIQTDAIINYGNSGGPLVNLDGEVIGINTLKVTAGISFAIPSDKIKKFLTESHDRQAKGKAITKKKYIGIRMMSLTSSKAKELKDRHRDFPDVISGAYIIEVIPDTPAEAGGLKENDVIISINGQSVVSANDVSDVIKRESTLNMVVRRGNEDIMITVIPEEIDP
SIAE inh: inhibitors of human sialic acid acetylesterase SIAE; Q9HAT2; SIAE FP-Rh probe binding, fluorescence polarization; 370,000 tested, 0.69% active; AID 1053197; inhibition, % at 9.66 µM;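 active = inhibition above a cutoff: mean of compounds within the control limits plus 3 SD of those, cut at about 17% in these data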
TCR-CD3 inh: human TCR-CD3 binding inhibition | inhibition, % at 9.4 µM | TAMRA-labeled TCR probe fluorescence, biochemical | 360,000 tested, 0.37% active | AID 651800; in the data active = inhibition above about 19%;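 note: recombinant mutant TCR 2C K166C tagged with TAMRA read by polarization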
rCAG RNA binder: binds r(CAG) RNA repeats; r(CAG) RNA repeat, TO-PRO-1 dye displacement fluorescence; inhibition, % at 3 µM; 370,000 tested, 1.3% active; AID 651821;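 active = inhibition above the plate cutoff, the mean of all test compounds on that plate plus 3 SD, cut at about 35% in these data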;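 note: higher means more dye released from RNA so lower well fluorescence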
SIAE confirm: confirmation of human SIAE inhibitors | 2,300 tested, 13% active | shares compounds with SIAE inh | inhibition, % at 9.66 µM | SIAE FP-Rh activity-based probe, fluorescence polarization | AID 1117263;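 active = mean inhibition of the replicates above the hit cutoff set in the primary screen, cut at about 17% in these data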;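 note: inhibitors lower polarization as more probe stays unbound to SIAE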
Of the large screens only hits and unclear results are named; the others gave an inactive call (follow-up assays come after a bar, where shown). Rows were chosen to be rich in hits. Some 2.5% of all compounds tested hit in one or more screens of this group.

Brc1csc2ncccc12	none
O=C(N/N=C\c1ccccn1)c1cccc(C(=O)N/N=C\c2ccccn2)n1	SIAE inh 21 | SIAE confirm 21
NS(=O)(=O)c1ccc(-c2ccc(/C=N/Nc3ccc(C(=O)O)cc3)o2)cc1	none
Cc1ccc(OCC(=O)Nc2ccc(S(=O)(=O)N3CCN(C)CC3)cc2)cc1	SIAE inh 17.6 | SIAE confirm inactive
CC(C)(C)c1csc(NC(=O)c2cccnc2Cl)n1	none
C[C@H](CO)N1C[C@H](C)[C@H](CN(C)S(=O)(=O)c2cccs2)Oc2ccc(NC(=O)Nc3ccc4c(c3)OCO4)cc2CC1=O	SIAE inh 21 | SIAE confirm inactive
COc1cccc(CNC(=O)C2CCCN(S(=O)(=O)c3c(C)n[nH]c3C)C2)c1 (centres undefined)	none
Cc1ccccc1NCc1ccccc1O	none
O=C(NCc1ccco1)c1cccc2c1C(=O)c1ccc(N3CCC(Cc4ccccc4)CC3)cc1S2(=O)=O	none (no result: mABHD4 FP, SIAE inh, TCR-CD3 inh, rCAG RNA binder)
COc1ccc(-n2c(Cc3cccn3C)nnc2SCC(=O)Nc2nccs2)cc1	SIAE inh 17 | SIAE confirm inactive
COc1cc(/C=C/C(=O)O)cc(S(=O)(=O)N2CCc3ccccc32)c1OC	SIAE inh 19 | SIAE confirm inactive
COc1cc(/C=C2\C(=N)N3N=C(N4CCOCC4)SC3=NC2=O)ccc1OC(=O)c1ccccc1	none
Cc1cc(N2CCCC2)n2nc(C)nc2n1	SIAE inh 19 | SIAE confirm inactive
C#CCONC(=O)c1cc(OCC(F)(F)F)ccc1OCC(F)(F)F	SIAE inh 18 | SIAE confirm inactive
CCC(C)(C)n1nnnc1CN1CCC(c2nc3ccc(C)cc3[nH]2)CC1	none
CCc1cccc(N(C(=O)c2csnn2)C(C(=O)NC(C)(C)CC)c2ccccn2)c1 (centres undefined)	none
CSCCNC(=O)c1ccc(OC2CCN(CCc3ccccc3)CC2)cc1	none
CCOc1ccc(NC(=S)N(CCN2CCOCC2)Cc2cc3cc4c(cc3[nH]c2=O)OCO4)cc1	none
CC(=O)c1ccc(NC(=O)C2CC(c3ccc(F)cc3)=NO2)cc1 (centres undefined)	none
COc1ccc(Nc2ccc(S(=O)(=O)N3CCCCC3)cc2[N+](=O)[O-])cc1	none
COC(=O)c1c(C)cc(O)cc1O	none
CCOC(=O)c1sc(NS(=O)(=O)c2ccccc2)nc1C	none
CCc1cccc2c(N=O)c(O)[nH]c12	SIAE inh 21 | SIAE confirm inactive
Cc1nn(C)cc1-c1csc(N)n1	none
COc1ccccc1NC(=O)Nc1nc(CC(=O)Nc2ccc(N(C)C)cc2)cs1	SIAE inh 27 | SIAE confirm inactive
COc1ccc(Nc2ccc(S(=O)(=O)N3CCCCC3)cc2[N+](=O)[O-])cc1Cl	SIAE inh 25 | SIAE confirm inactive
CCOc1cc(/C=N/Nc2ccc(C(=O)O)cc2)ccc1OC(=O)c1ccccc1C	SIAE inh 26 | SIAE confirm 31
Clc1ccc(-c2nc3ccccn3c2CN2CCCCC2)cc1	none
CCNC(=S)NNC(=O)c1ccccc1Cl	none
O=C(/C=C/c1ccc(Cl)cc1)NC(=S)Nc1ccc(N2CCOCC2)c(Cl)c1	none
CCN1CCN(CC(O)COc2ccc3c(C)cc(=O)oc3c2)CC1 (centres undefined)	none
COCCn1c(C)cc(C(=O)CSc2ccc3ccccc3n2)c1C	none
O=C1CC(Nc2ccccc2)C(=O)N1c1ccc(N2CCOCC2)cc1 (centres undefined)	none
O=C(NNS(=O)(=O)c1ccccc1[N+](=O)[O-])c1ccccc1Cl	none
O=C(CN1C(=O)C2CCCCN2C(=O)c2ccccc21)N1CCCc2ccccc21 (centres undefined)	none
Nc1ncnc2c1ncn2[C@@H]1O[C@H](C(=O)N2CCC(F)(F)CC2)[C@@H](O)[C@H]1O	SIAE inh 52.0 (no result: HTRA1 inh) | SIAE confirm 56.8
CCOC(=O)c1nn(-c2sc(C(=O)OC)c(C)c2C(=O)OC)cc1O	none
COc1ccc2c(c1)-c1nc(NC(=O)c3ccco3)sc1CC2	SIAE inh 19 | SIAE confirm inactive
CCCn1c(=O)c2ccccc2n2c(SCCOc3ccccc3F)nnc12	none
Cc1cccc(OCC(=O)O/N=C(\N)c2ccccn2)c1C	SIAE inh 31.4 | SIAE confirm inactive
Cc1cc(Cl)ccc1NC(=O)CN1CCCC1	SIAE inh 23 | SIAE confirm inactive
CCc1nc2ccc(C(=O)NCCc3ccccn3)cn2c1N(C)Cc1ccc(N(C)C)cc1	SIAE inh 23 (no result: HTRA1 inh) | SIAE confirm inactive
NC(=S)Nc1ccc(F)cc1F	SIAE inh 22 | SIAE confirm inactive
CCN(CC)C(=O)CSc1nc2ccccc2c(=O)n1-c1cccc(OC)c1	none
O=C(COc1ccc(F)cc1)NCCNC(=O)COc1ccc(F)cc1	none
N#CC1=C(N)Oc2c(ccc3cccnc23)C1c1cccnc1 (centres undefined)	none
CCOC(=O)N1[C@@H]2C=C(C)[C@@H]2[C@@H]2[C@@H](C)C(=O)N21	SIAE inh 78 | SIAE confirm 86
COc1ccc(-c2cc(C(F)(F)F)nc(N3CCCCC3)n2)cc1OC	SIAE inh 19 | SIAE confirm inactive
COc1cccc(-c2cc(CNC(=O)[C@H]3O[C@@H](n4ccc(=O)[nH]c4=O)[C@H](O)[C@@H]3O)no2)c1	SIAE inh 75 (no result: HTRA1 inh) | SIAE confirm 68
Cc1sc2nc(CN3CCOCC3)nc(N3CCOCC3)c2c1C	SIAE inh 21 | SIAE confirm inactive
COc1ccccc1NC(=O)C1=C(C)Nc2nc(-c3cccnc3)nn2C1c1ccccn1 (centres undefined)	none
CC(=O)NC(c1ccco1)c1cc(Cl)c2cccnc2c1O (centres undefined)	SIAE inh 18 (no result: HTRA1 inh) | SIAE confirm inactive
Cc1c(CCNC=O)cc(C)c2c3c(oc12)CCCC3	SIAE inh 89 | SIAE confirm inactive
COc1ccc(NC(=O)N(C)C[C@H]2Oc3ccc(NS(=O)(=O)c4ccc(F)cc4)cc3C(=O)N([C@H](C)CO)C[C@@H]2C)cc1	SIAE inh 18 | SIAE confirm inactive
Cc1ccc(OCC(=O)OCc2c(C)noc2C)cc1C	none
COc1ccc(CCNC(=O)C/C(C)=N/NC(=O)c2ccc([N+](=O)[O-])cc2Cl)cc1OC	SIAE inh 17.2 | SIAE confirm inactive
CC(=O)NNC(=O)CCn1nnc(-c2ccc(Cl)cc2)n1	SIAE inh 21 | SIAE confirm inactive
O=C1NC(=O)/C(=C/c2cccc(O)c2)N1	SIAE inh 17.5 | SIAE confirm inactive
CC(C)CCN1CCN(C2CSCCSC2)CC1CCO (centres undefined)	none
COc1ccc(NC(=O)COC(=O)Cc2ccc(Br)cc2)cc1	none
O=C(Cc1ccc(Nc2nc3ccc(Br)cc3[nH]2)cc1)NCCc1cccs1	SIAE inh 20 | SIAE confirm inactive
C(=N\Nc1nc2ccccc2[nH]1)/c1ccccc1	none
CCOc1ccc(N(C(C)C(=O)N2CCCCCC2)S(C)(=O)=O)cc1 (centres undefined)	SIAE inh 18 | SIAE confirm inactive
O=C(CNC(=O)c1ccc(Br)o1)NNC(=O)c1ccccc1	none

High-throughput results deposited in PubChem by The Scripps Research Institute Molecular Screening Center.
